This sample holds only a part of the variants without activity.
B1: tRNA (parent)
chain: GUUCCGUUGGCGUAAUGGUAACGCGUCUCCCUCCUAAGGAGAAGACUGCGGGUUCGAGUCCCGUACGGAACG

Variants of: B1
Assay: yeast fitness relative to wild type (ratio to wild type); higher = fitter; tRNA-Arg(CCU), competitive growth, 37 C, YPD
Method in brief: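 Variants of the tRNA-Arg(CCU) gene were chemically synthesised with a 3% per-site mutation rate across 69 sites and placed at the native genomic locus in Saccharomyces cerevisiae. Six parallel replicates of the pooled strains were competed in YPD at 37°C for 24 hours, and gene amplicons from the start and end populations were read by 100-nucleotide paired-end sequencing. Darwinian fitness relative to wild type was derived from changes in genotype frequencies. Genotypes required ≥ 100 starting reads, and estimates < 0.5 were set to 0.5.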

Row | Variant | yeast fitness
1 | GUUCCGUUGGCGUAAUGGUAACGCAUCUUCCUCCUAAGGAGAAGACUGUGGGUUCGAGUCACGUACGGAACG | ≤ 0.5
2 | GUUCCGUUGGCGUAAUGGUAACGCAUCUCUCUCCUAAGGAGAGGACUGCGGAUUCGAGUCCCGUACGGAACG | 0.701
3 | GUUCCGUUGGCGUAAUGGUAACGCAUCUCCCUCCUAAGGAGAAGACUGCGGGUUGGAGUCCCGUACGGAACG | 0.681
4 | GUUCCGUUGGCGUAAUGGUAACGCAUCUCCCUUCUAAGGAGAAGACUGCGGGUUCGAGUCCAGUACGGACCG | ≤ 0.5
5 | GUUCCGUUGGCGUAAUGGUAACGCAUCUCCCUCGUAAGGAGAAGACUGCGGGUACGAGUCCCGUUCGGAACG | ≤ 0.5
6 | GUUCCGUUGGCGUAAUGGUAACGCAUCUCCCUCCUAAGGACAAGACUGCGGGUUCGAGUCCCGUACGGAACG | 0.974
7 | GUUCCGUUGGCGUAAUGGUAACGCAUCUCCCUCUUUAGGAGAAGACUGCGGGUUCGAGUUCCGUACGGAACG | ≤ 0.5
8 | GUUCCGUUGGCGUAAUGGUAACGCAUCUCACUCAUAAGGAGAAGACUGCGGGUUCGAGUCCCGUACGGCACG | ≤ 0.5
9 | GUUCCGUUGGCGUAAUGGUAACGCAUCUCCUUCCUAAGGAGAAGACUGCGGGUUGGAGUCUAGUACGGAACG | 0.598
10 | GUUCCGUUGGCGUAAUGGUAACGCAUCUCCAUCCUAAGGAGAAGCCUGCAGGUUCGAGUCCCGUACGGUACG | ≤ 0.5
11 | GUUCCGUUGGCGUAAUGGUAACGCAUCUCCCUCAUAAGGAGAAGACCGCGGGUUCGAGUCCCGUACGGAACG | ≤ 0.5
12 | GUUCCGUUGGCGUAAUGGUAACGCAUCUCCUUCCUAACGAGAAGACUGCGGGUUCGAGUCCCGUACGGAACG | 0.881
13 | GUUCCGUUGGCGUAAUGGUAACGCAUCUCCCUCCUAAGGAAAAGACUGCGGGUUCGAGUCCCGUACGGACCG | 0.714
14 | GUUCCGUUGGCGUAAUGGUAACGCAUCUCCCUCCUAAGGAGAAGACUGUGGGUUCGAGUCCCGUGCGGACCG | ≤ 0.5
15 | GUUCCGUUGGCGUAAUGGUAACGCAUCUCUCUCCUAAGGAGAAGACUGCGGGUACGAGUCCCGUACGGAACG | 0.533
16 | GUUCCGUUGGCGUAAUGGUAACGCAUCUUCGUCCUAAGGAGAAGACUGCGGGUUCGAGUCCCGUACGGAACG | ≤ 0.5
17 | GUUCCGUUGGCGUAAUGGUAACGCAUCUUCUUCCUAAGGAGAAGACUGCGGGUUCGAGUCCCGUACGGAACG | 0.57
18 | GUUCCGUUGGCGUAAUGGUAACGCAUCUCCUUCCUACGGAGAAGACUGCGGGUUCGAGUCCCGUACGUAACG | ≤ 0.5
19 | GUUCCGUUGGCGUAAUGGUAACGCAUCUCUCUCCUAAGGAGAAGACUGCGGGUUCGAGUCCUGUACGGAACG | 0.583
20 | GUUCCGUUGGCGUAAUGGUAACGCAUCUCCCUCCUAAGGAGAAGAUUGCGGGUUCGUGUCCCGUACGGAACG | 0.965
21 | GUUCCGUUGGCGUAAUGGUAACGCAUCUCCUUCCUAAGGAGAAGACUGCGGGUUCGAGUCCCGUAUGGAACG | 0.761
22 | GUUCCGUUGGCGUAAUGGUAACGCAUCUCCCUCCUAAGGACAAGACUGCGGGUGCGAGUCUCGUACGGAACG | ≤ 0.5
23 | GUUCCGUUGGCGUAAUGGUAACGCAUCUCCCUCCUAAGGAGAAGACUGCGGGUUCGAGUCGCGUACGGAACG | 0.679
24 | GUUCCGUUGGCGUAAUGGUAACGCAUCUCCCUCCUAAGGAGAAGACUGCGGGUUCGAGUCUCGUACGGAACG | 0.971
25 | GUUCCGUUGGCGUAAUGGUAACGCAUCUCCCUCCUAAGGAGAAGACUGCGGGUUCGAGUCACGUACGGAACG | 0.595

Row | Variant | yeast fitness
26 | GUUCCGUUGGCGUAAUGGUAACGCAUCUCCGUCCUAAGGAGAAGACUGCGGGUUCGAGUCCCGUACGGAGCG | 0.642
27 | GUUCCGUUGGCGUAAUGGUAACGCAUCUCCCUACUAAGGGGAAGACUGCGGGUUCGAGUCCCGUACGGAACG | 0.544
28 | GUUCCGUUGGCGUAAUGGUAACGCAUCUCUCUCCUAAGGAGAAGACUGCGGGUUCGAGUGCCGUACGGAACG | 0.541
29 | GUUCCGUUGGCGUAAUGGUAACGCAUCUCCCUCCUAAGGAGAAGACUGCGGGUUCGAGUCUCGUACGGCACG | 0.637
30 | GUUCCGUUGGCGUAAUGGUAACGCAUCUCCCUCCUAAGCAGAAGACUGCGGGUUCGAGUCCCGUACGGAACG | 0.755
31 | GUUCCGUUGGCGUAAUGGUAACGCAUCUCCCUCCUAAGGAAAAGAGUGCAGGUUCGAGUCCAGUACGGAACG | ≤ 0.5
32 | GUUCCGUUGGCGUAAUGGUAACGCAUCUCCCUCCUAAGGAGAAGAGUGCGGGAUCGAGUCCCGUCCGGAACG | ≤ 0.5
33 | GUUCCGUUGGCGUAAUGGUAACGCAUCUCCCUCCUAAGGAGAAGACUGCGGGUUCGAGUGACAUACGGAACG | ≤ 0.5
34 | GUUCCGUUGGCGUAAUGGUAACGCAUCUCGCUCCUAAGGAGAAGACUGCGGGUUCGGGUCCCGUACGGAACG | 0.582
35 | GUUCCGUUGGCGUAAUGGUAACGCAUCUCCCUCUUAAGGAGAUGACUGCGGGUUCAAGUCCCGUACGGAACG | ≤ 0.5
36 | GUUCCGUUGGCGUAAUGGUAACGCAUCUCCCUCCUAAGGAGAAGAGUGCGGGUUCGAGUCCCGUACGGAACG | 0.99
37 | GUUCCGUUGGCGUAAUGGUAACGCAUCUCCCUCCUAAGGAGAAGAUUGCGGGUUCGAGUCCCGUACGGAACG | 0.938
38 | GUUCCGUUGGCGUAAUGGUAACGCAUCUCCCUCCUAAGGAGAAGACUGCGGGUUCGAGUAACAUACGGAACG | 0.75
39 | GUUCCGUUGGCGUAAUGGUAACGCAUCUCCCUCCUAAGGAGAAGACUGUGGGUUCGAGUCCCGUUCGGAACG | 0.849
40 | GUUCCGUUGGCGUAAUGGUAACGCAUCUCCCUCCUAAGGAGAAGAUUGCGGGUUCGAGUCCGGUACGGAACG | 0.739
41 | GUUCCGUUGGCGUAAUGGUAACGCAUCUCCCUCCUAAGGAGAAGACUGCGGGUUCGAGUCCCGUAUGGAACG | 0.902
42 | GUUCCGUUGGCGUAAUGGUAACGCAUCUCCCUCCUAAGGAGAAGACUGCGGGUUCGAGUCCCGUAAGGAACG | 0.631
43 | GUUCCGUUGGCGUAAUGGUAACGCAUCUCCCUCCUAAGGACAAGACUGCGGGUUCGAGUCCCGUAUGGAACG | 0.755
44 | GUUCCGUUGGCGUAAUGGUAACGCAUCUCCCUGCUAAGGAGGAGACUGCAGGUUCGAGUCCCGUACGGAACG | 0.596
45 | GUUCCGUUGGCGUAAUGGUAACGCAUCUUCCUCCUAAGGAGAAGACUGCGGGUUCGAGUCCCGUACGGCACG | 0.807
46 | GUUCCGUUGGCGUAAUGGUAACGCAUCUCCUUCCUAACGAGAAGACUGCGGGUUCGAGUCCCGUCCGAUACG | ≤ 0.5
47 | GUUCCGUUGGCGUAAUGGUAACGCAUCUCCUUCCUAAGGAGGAGACUGCGGGUUCGAGUCCUGUACGGCACG | ≤ 0.5
48 | GUUCCGUUGGCGUAAUGGUAACGCAUCUCCCUCCUAAGGACAAGACUGCGGGUUCGUGUCCCGUACGGAACG | 0.649
49 | GUUCCGUUGGCGUAAUGGUAACGCAUCUCCCUCCUAAGAAGAAGACUGCGGAUUCGAGUCCCGUACGGAACG | ≤ 0.5
50 | GUUCCGUUGGCGUAAUGGUAACGCAUCUCCUUCCUAAGGAGAAGACUGCGGGUUCGAGUCCCGUACGGACCG | 0.731

Row | Variant | yeast fitness
51 | GUUCCGUUGGCGUAAUGGUAACGCAUCUCCCUCCUAAGGAAAUGACUGCGGGUUCGAGUCCCGUACGGAACG | ≤ 0.5
52 | GUUCCGUUGGCGUAAUGGUAACGCAUCUCCCUCCUAAGGAGAAGACUGCGGGUUCGAGUCCAGUACGGAUCG | 0.678
53 | GUUCCGUUGGCGUAAUGGUAACGCAUCUCCAUCCUAAGGAGAAGACUGCGCGUUGGUGUCCCGUAUGGAACG | ≤ 0.5
54 | GUUCCGUUGGCGUAAUGGUAACGCAUCUUCCUCCUAAGGAGAAGACUGCGGGUUCGUGUCCAGUACGGGACG | ≤ 0.5
55 | GUUCCGUUGGCGUAAUGGUAACGCAUCUCCCUCCUAACGAGAAGACUGCGGGUUCGAGUCCCGUACGGAACG | 0.775
56 | GUUCCGUUGGCGUAAUGGUAACGCAUCUUCCUCCUAAGGAGAAGACUGUGGGUUCGAGUCCCGUCCGGAACG | ≤ 0.5
57 | GUUCCGUUGGCGUAAUGGUAACGCAUCUCCCUCCUAAGGAGAAGACUGCGGGUUUGAGCCCCGUCCGGAACG | ≤ 0.5
58 | GUUCCGUUGGCGUAAUGGUAACGCAUCUCCCUCCUAAGGAGAAGACUGUGGGUUUGCGUCCCGUACGGAACG | ≤ 0.5
59 | GUUCCGUUGGCGUAAUGGUAACGCAUCUCCCUCCUAAGGAGAAGACUGCGGGUUUGAGUCCCGUACGGCACG | 0.639
60 | GUUCCGUUGGCGUAAUGGUAACGCAUCUCCCUCAUAAGGAGAAGACUGCGGGUUCGAGUCCCGUUCGGAACG | 0.616
61 | GUUCCGUUGGCGUAAUGGUAACGCAUCUCCCUCCUAAGGAGAAGACUGUGGGUUCGAGUCCCGUACGGAACG | 0.991
62 | GUUCCGUUGGCGUAAUGGUAACGCAUCUCCAUCCUAAGGAGAAGACUGCGGGUUCGAGUCCUGUACGGAACG | 0.586
63 | GUUCCGUUGGCGUAAUGGUAACGCAUCUCCCUCCUAAGGAGAAGACUGCGGGUUCGAGUAGCGUUCGGAACG | ≤ 0.5
64 | GUUCCGUUGGCGUAAUGGUAACGCAUCUCCCUCCUAAGGAGAAGACUGCGGGUUCGAGUACCGUACGGAACG | 0.66
65 | GUUCCGUUGGCGUAAUGGUAACGCAUCUCCCUCCUAAGGAGAAGACUGCGGGUUCGAGUGCCGUACGGAACG | 0.718
66 | GUUCCGUUGGCGUAAUGGUAACGCAUCUCCCUCCUAAGGAGAAGACUGCGGGUUCGAGUCCAGUACGGAACG | 0.843
67 | GUUCCGUUGGCGUAAUGGUAACGCAUCUCCCUCCUAAGGAGAAGACUGCGGGUUCGAGUCCGGUACGGAACG | 0.855
68 | GUUCCGUUGGCGUAAUGGUAACGCAUCUCCCUCCUAAGGAGAAGACUGCGGGUUCGAGUCCUGUACGGAACG | 0.931
69 | GUUCCGUUGGCGUAAUGGUAACGCAUCUCCCUCCUAAGGAGAAGACUGUGGGUUCGAGUCCCGCACGGAACG | 0.782
70 | GUUCCGUUGGCGUAAUGGUAACGCAUCUCCCUUCUAAGGAGAAGUCUGCGGGUUCGAGUGCCGUACGGAACG | ≤ 0.5
71 | GUUCCGUUGGCGUAAUGGUAACGCAUCUCCCUCGUAAGGAGAAGACUGCGGGUUCGAGUCCCGUACGGAACG | 0.726
72 | GUUCCGUUGGCGUAAUGGUAACGCAUCUCACUCCUAAAGAGAGGAUUGCGGGUUCGUGUCCCGUACGGAACG | 0.614
73 | GUUCCGUUGGCGUAAUGGUAACGCAUCUCCCUCCUAAGGAGAAGAAUGCGGCUUCGAGUCCCGUACGGAACG | 0.615
74 | GUUCCGUUGGCGUAAUGGUAACGCAUCUCUCUCCUAAGGAGAAGACUGCGGGUUCGAGUCCCGUACGGAACG | 1
75 | GUUCCGUUGGCGUAAUGGUAACGCAUCUCCCUCCUAAGGAAAAGAAUGCGGGUUCGAGUCCCGUACGGCACG | 0.935
